SIAE primary = human SIAE inhibition, primary screen; Q9HAT2; SIAE FP-Rh probe binding, fluorescence polarization; inhibition, % at 9.66 µM; 0.69% of 370,000 active; AID 1053197;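 active means inhibition above a cutoff: mean of compounds within the control limits plus 3 SD of those, cut at about 17% in these data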;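 further: 0% = plate median of compound wells and 100% = probe without SIAE protein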
mABHD4 FP = inhibits mouse alpha/beta hydrolase domain 4 | Q8VD66 | purified mABHD4, FP-Rh probe fluorescence polarization | inhibition, % at 8.92 µM | 0.54% of 370,000 active;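 active means inhibition exceeding the mean over every tested compound plus 3 SD, cut at about 30% in these data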;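 further: 0% = plate median of compound wells and 100% = S159A mutant with DMSO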
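assay system = mABHD4 protein | compound dosing = single nominal dose of 8.92 µM, 0.89% DMSO final | read-out basis = percent inhibition of probe binding, normalized to plate controls | schedule = Enzyme–compound pre-incubation 45 min, then probe 60 min, both 25 °C | detection = fluorescence polarization, excitation 525 nm, emission 598 nm, BODIPY TMR filters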
LEDGF integ inh = blocks HIV-1 LEDGF/p75-dependent DNA integration | TR-FRET IN-LEDGF/p75 DNA integration, Eu/Cy5 | inhibition, % at 3.7 µM | 0.64% of 370,000 active | AID 743269;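 active means inhibition above the screen-wide mean plus 3 SD, cut at about 13% in these data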;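 further: signal is the Cy5 over europium emission ratio at 671 and 618 nm; 0% = plate median of compound wells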
TDP2 inh = TDP2 (human) inhibition, absorbance primary screen; 0.34% of 370,000 active; inhibition, % at 12.8 µM; recombinant TDP2, T5PNP hydrolysis, p-nitrophenol absorbance 415 nm; O95551;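 active means inhibition above the mean of all tested compounds plus 3 SD, set per campaign, cut at about 25% in these data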;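 further: 0% = DMSO with enzyme and 100% = buffer with substrate but no TDP2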
Target sequence (O95551 whole entry, looked up): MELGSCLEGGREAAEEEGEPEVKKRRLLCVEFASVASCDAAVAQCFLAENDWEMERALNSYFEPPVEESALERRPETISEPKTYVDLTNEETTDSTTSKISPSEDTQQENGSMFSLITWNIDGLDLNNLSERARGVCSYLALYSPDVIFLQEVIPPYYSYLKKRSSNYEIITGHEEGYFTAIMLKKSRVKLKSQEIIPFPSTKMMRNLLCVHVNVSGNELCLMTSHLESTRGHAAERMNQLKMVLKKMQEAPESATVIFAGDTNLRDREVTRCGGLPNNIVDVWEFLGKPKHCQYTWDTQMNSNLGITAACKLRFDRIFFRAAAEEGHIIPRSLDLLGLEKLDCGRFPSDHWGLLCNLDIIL
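System – recombinant human TDP2 · Amount – 120 nM TDP2 per well · Buffer or medium – Mg2+-containing Tris-HCl buffer, pH 7.5 · Reagent – T5PNP substrate, 5 mM · Dosing – 12.8 µM single point, 1% DMSO · Incubation – 2 h at 37 °C · Measured by – epi absorbance · Read-out basis – percent inhibition · Benchmarks – high control without enzyme, low control DMSO plus TDP2 · Repeats – singlicate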
TCR-CD3 inh = blocks the human TCR-CD3 interaction; TAMRA-labeled TCR probe fluorescence, biochemical; inhibition, % at 9.4 µM; 0.37% of 360,000 active; AID 651800; in the data active means inhibition above about 19%;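 further: recombinant mutant TCR 2C K166C tagged with TAMRA read by polarization; 0% = receptor in buffer alone and 100% = receptor with positive control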
HTRA1 inhibitor = inhibitors of human serine peptidase HTRA1 | Q92743 | recombinant HTRA1, FP-rhodamine activity-based probe, fluorescence polarization | inhibition, % at 5.96 µM | 0.5% of 340,000 active | AID 504803; in the data active means inhibition above about 36%;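 further: 0% = enzyme with DMSO and 100% = wells lacking enzyme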
TDP2 confirm = confirmation of human TDP2 inhibitors | shares compounds with TDP2 inh | recombinant human TDP2, absorbance read-out | inhibition, % at 12.8 µM | 22% of 1,100 active | AID 743263; in the data active means inhibition above about 25%;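 further: 0% = vehicle with enzyme and 100% = no enzyme buffer only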
An asterisk follows results filed as active; / = not tested or not shown; ! = not confirmed by another sample. This is a sample that favours compounds with a hit; in the whole collection about 2.2% have one here.

SMILES	SIAE primary	mABHD4 FP	LEDGF integ inh	TDP2 inh	TCR-CD3 inh	HTRA1 inhibitor	TDP2 confirm
O=C1CC(N2CCOCC2)=NN1c1ccc([N+](=O)[O-])cc1	11	7	3	65*	-3	13	6
Fc1ccc(NC(=S)Nc2cccc3cnccc23)cc1	6	0	0	30*	-1	2	-1
CCCCc1c(-c2ccccc2OC)ncn1Cc1ccc(F)c(F)c1	6	9	1	8	9	/	/
CCOC(=O)[C@@H]1[C@H]2COc3ccc(Br)cc3[C@H]2N2C(=O)N(c3cccc(F)c3)C(=O)[C@]12C	-2	-19	2	8	9	-38	/
Cc1cc(C)c(OCCOCCN2CCN(C)CC2)c(Cl)c1	6	20	2	29*	-3	6	11
C=CCN1C[C@H](COC(=O)c2cccc(OC)c2)Oc2cccc(F)c2S1(=O)=O	-8	-8	-1	3	-4	/	/
O=C(O)COCC(=O)Nc1cc(C(F)(F)F)cc(C(F)(F)F)c1	7	2	0	26*	1	1	0
CC(c1nnc(SCC(=O)Nc2cc([N+](=O)[O-])ccc2F)n1Cc1ccccc1)N(C)C (configuration not stated)	-2	8	-4	4	-7	-5	/
CCCCOCC1CN(CCCC)S(=O)(=O)c2c(cccc2N(C)S(=O)(=O)c2ccc(C)cc2)O1 (configuration not stated)	0	-5	3	-5	0	/	/
O=[N+]([O-])c1cncn1CCN1CCOCC1	-3	0	-5	-6	1	3	/
CCCC/C=C1/[C@H](c2ccccc2)N(C)C2=N[C@@H](c3ccccc3)CC(=O)N21	1	-5	-1	-2	/	/	/
Cc1c(NC(=O)CN2CC(C)OC(C)C2)c(=O)n(-c2ccccc2)n1C (configuration not stated)	9	0	-2	29*!	0	0	17
COc1ccc2nc(NNC(=O)c3cc(=O)c4ccccc4o3)sc2c1	12	18	-6	3	-1	32	/
Cc1cc(=O)n(CCCc2ccccc2)[nH]1	7	9	1	37*	-1	-6	6
Cc1ccc(-n2c3nc(=O)[nH]c(=O)c-3cc3cc([N+](=O)[O-])ccc32)cc1	3	5	-1	46*	-7	8	41*
O=C(NCCc1ccccc1)OCc1cn(Cc2ccc(F)cc2F)nn1	2	3	3	1	/	/	/
c1ccc(Nc2cc(Nc3ccccc3)[nH]n2)cc1	-2	-1	3	75*	-5	13	6
CC1CC(=O)C2=C(C1)OC(N)=C(C#N)C2c1coc2ccccc2c1=O (configuration not stated)	-4	3	-2	26*	1	5	9
Cc1ccccc1NC(=O)c1ccccc1NC(=O)c1cccs1	8	3	0	27*	-2	-4	0
COc1cccc(C(C[N+](=O)[O-])c2c(C)[nH]n(-c3ccccc3)c2=O)c1 (configuration not stated)	5	-1	1	28*	0	8	21
COC(=O)C1=CN(Cc2ccccc2)C=C(C(=O)OC)C1c1ccc(OC)c(OC)c1	-3	4	-1	26*	6	14	5
CCC1CCCCN1C(=O)CNCC1CCCO1 (configuration not stated)	-1	5	-1	33*	3	3	7
CC(C)C[C@@H]1COc2cccc(N3CCCCC3)c2S(=O)(=O)N1	-8	1	8	-7	1	/	/
CCNC(=O)c1cc2c(c(-c3cccc(-c4ccccc4F)c3)n1)[C@H](CCO)N(C(=O)CC)C2	5	3	5	-12	6	/	/
O=C1C2(CCCC13COC(c1ccc(O)cc1)OC3)COC(c1ccc(O)cc1)OC2 (configuration not stated)	-1	2	0	25*	5	/	3
SMILES	SIAE primary	mABHD4 FP	LEDGF integ inh	TDP2 inh	TCR-CD3 inh	HTRA1 inhibitor	TDP2 confirm
O=[N+]([O-])c1ccc(Nc2ccccc2)c2nonc12	-4	-6	1	26*	-8	4	8
COCC#Cc1ccc(CC[C@H]2O[C@H]3CC[C@@H](CO)O[C@H]3C[C@H]2n2cc(C(C)(C)O)nn2)cc1	-2	-7	2	-8	/	/	/
Cc1c(O)ccc2c(CC(=O)N[C@@H](Cc3ccc(O)cc3)C(=O)O)cc(=O)oc12	-2	-6	1	31*	0	-4	4
COc1ccc(-c2[nH][nH]c(=O)c2NC(=O)c2ccccc2Br)cc1	2	12	-1	-13	-2	/	/
CN(C)c1ccc(C(=O)Nc2nc3c(s2)CCCC3)cc1	3	21	-2	2	-2	-5	/
CCOc1ccc(S(=O)(=O)N2CCCCC2)cc1NC(=O)c1c(CC)noc1C	-8	-2	-1	25*	10	1	-8
O=C1NNC(c2ccccc2)=N/C1=C\c1ccccc1Cl	-2	3	5	56*	-5	-16	62*
Cc1ccc(C(c2c(C)[nH][nH]c2=O)c2c(C)[nH][nH]c2=O)cc1	4	4	3	33*	9	3	-2
CC(=O)N1c2ccc(S(=O)(=O)NCC3CCC(C(=O)N4CCC(C)CC4)CC3)cc2CC1C (configuration not stated)	9	0	3	28*	-6	-1	-2
COc1ccc(NC(=S)N2CCC(NC(=O)c3cccc(C)c3)CC2)cc1	6	4	-3	29*	2	3	3
CCC(C(=O)NCc1ccco1)n1nc(C)c2c(C)n(-c3ccccc3)nc2c1=O (configuration not stated)	-3	-8	0	-26	-10	1	/
O=C(N[C@@H](Cc1ccccc1)c1nc2ccccc2[nH]1)c1ccc([N+](=O)[O-])cc1	5	-6	3	25*	5	/	5
C=CCn1c(SCc2c(F)c(F)c(F)c(F)c2F)nc(O)cc1=O	-6	1	1	43*	3	-4	8
COC(=O)C12C=C3CC(c4ccc(C)s4)=C3C(=O)N1Cc1[nH]c3ccccc3c1C2 (configuration not stated)	5	-1	-1	-7	/	/	/
CCOC(OCC)P(=O)(CNC(c1ccccc1)(c1ccccc1)c1ccccc1)OCC (configuration not stated)	-1	5	3	8	/	/	/
CC1CN(C(=O)c2ccccc2)CCC1=NO (configuration not stated)	-2	4	1	7	10	/	/
CC(=O)Nc1ccc(NC(=O)CSc2nccn2Cc2ccccc2)cc1	10	-1	7	7	1	0	/

Screening results from PubChem BioAssay.
